Data published in ChEMBL document CHEMBL4715736, “Identification of anticancer agents based on the thieno[2,3-b]pyridine and 1H-pyrazole molecular scaffolds” (2016).

Experiments:
Format in all cases: functional
HOP-62 [1] = assay: Growth inhibition of human HOP-62 cells assessed as cell growth at 0.1 uM incubated for 48 hrs by sulforhodamine B assay relative to control; conditions: read-out: Activity
A549 [2] = assay: Growth inhibition of human A549/ATCC cells assessed as cell growth at 0.01 uM incubated for 48 hrs by sulforhodamine B assay relative to control; conditions: read-out: Activity
Procedure, shortened: (§1)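 NCI Developmental Therapeutics Program NCI60 panel. Compounds that were active in the 10 µM one-dose screen went on to dose–response testing. Growth at each concentration is expressed relative to untreated control (100%). GI50 (concentration giving 50% of maximal inhibition of proliferation) and TGI (concentration giving total growth inhibition) were derived from the curves.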

SK-OV-3 = assay: Growth inhibition of human SK-OV-3 cells assessed as cell growth at 0.1 uM incubated for 48 hrs by sulforhodamine B assay relative to control; conditions: read-out: Activity
TK-10 [3] = assay: Growth inhibition of human TK-10 cells assessed as cell growth at 1 uM incubated for 48 hrs by sulforhodamine B assay relative to control; conditions: read-out: Activity
Hs-578T [4] = assay: Growth inhibition of human Hs-578T cells incubated for 48 hrs by sulforhodamine B assay; conditions: for CC50: read-out: LC50 (the source's name)
Procedure, shortened: (§2)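 NCI60 panel at the NCI Developmental Therapeutics Program. Only compounds active in the 10 µM screen went to dose-response testing. GI50, the concentration giving 50% of maximal inhibition of proliferation, and TGI, the concentration giving total growth inhibition, were derived from the dose-response curves.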

M14 = assay: Growth inhibition of human M14 cells assessed as cell growth at 1 uM incubated for 48 hrs by sulforhodamine B assay relative to control; conditions: read-out: Activity
KM12 = assay: Growth inhibition of human KM12 cells incubated for 48 hrs by sulforhodamine B assay; procedure, shortened: as §2
CAKI-1 = assay: Growth inhibition of human CAKI-1 cells assessed as cell growth at 100 uM incubated for 48 hrs by sulforhodamine B assay relative to control; conditions: read-out: Activity; procedure, shortened: as §1
SK-MEL-5 = assay: Growth inhibition of human SK-MEL-5 cells incubated for 48 hrs by sulforhodamine B assay
Procedure, shortened: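 NCI DTP 60-line human tumour panel. Dose-response curves were run only for ligands active in the initial 10 µM screen. GI50 (concentration giving 50% of maximal inhibition of proliferation) and TGI (concentration giving total growth inhibition) were derived from these curves.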

TK-10 [5] = assay: Growth inhibition of human TK-10 cells assessed as cell growth at 0.01 uM incubated for 48 hrs by sulforhodamine B assay relative to control; conditions: read-out: Activity
NCI-H460 = assay: Growth inhibition of human NCI-H460 cells assessed as cell growth at 0.1 uM incubated for 48 hrs by sulforhodamine B assay relative to control; conditions: read-out: Activity
OVCAR-4 = assay: Growth inhibition of human OVCAR-4 cells assessed as cell growth at 0.1 uM incubated for 48 hrs by sulforhodamine B assay relative to control; conditions: read-out: Activity
OVCAR-3 = assay: Growth inhibition of human OVCAR-3 cells assessed as cell growth at 0.1 uM incubated for 48 hrs by sulforhodamine B assay relative to control; conditions: read-out: Activity
IGROV-1 = assay: Growth inhibition of human IGROV-1 cells incubated for 48 hrs by sulforhodamine B assay; procedure, shortened: as §2
DU-145 [6] = assay: Growth inhibition of human DU-145 cells incubated for 48 hrs by sulforhodamine B assay; conditions: for CC50: read-out: LC50 (the source's name); procedure, shortened: as §1
T47D = assay: Growth inhibition of human T47D cells assessed as cell growth at 100 uM incubated for 48 hrs by sulforhodamine B assay relative to control; conditions: read-out: Activity
NCI/ADR-RES = assay: Growth inhibition of human NCI/ADR-RES cells assessed as cell growth at 100 uM incubated for 48 hrs by sulforhodamine B assay relative to control; conditions: read-out: Activity
MDA-MB-435 = assay: Growth inhibition of human MDA-MB-435 cells assessed as cell growth at 0.1 uM incubated for 48 hrs by sulforhodamine B assay relative to control; conditions: read-out: Activity
HOP-92 [7] = assay: Growth inhibition of human HOP-92 cells assessed as cell growth at 100 uM incubated for 48 hrs by sulforhodamine B assay relative to control; conditions: read-out: Activity
ACHN = assay: Growth inhibition of human ACHN cells assessed as cell growth at 0.1 uM incubated for 48 hrs by sulforhodamine B assay relative to control; conditions: read-out: Activity
SW-620 [8] = assay: Growth inhibition of human SW-620 cells assessed as cell growth at 1 uM incubated for 48 hrs by sulforhodamine B assay relative to control; conditions: read-out: Activity
OVCAR-5 = assay: Growth inhibition of human OVCAR-5 cells assessed as cell growth at 0.01 uM incubated for 48 hrs by sulforhodamine B assay relative to control; conditions: read-out: Activity
A549 [9] = assay: Growth inhibition of human A549/ATCC cells assessed as cell growth at 100 uM incubated for 48 hrs by sulforhodamine B assay relative to control; conditions: read-out: Activity; procedure, shortened: as §1
BT-549 = assay: Growth inhibition of human BT-549 cells assessed as cell growth at 100 uM incubated for 48 hrs by sulforhodamine B assay relative to control; conditions: read-out: Activity
Malme-3M [10] = assay: Growth inhibition of human Malme-3M cells assessed as cell growth at 100 uM incubated for 48 hrs by sulforhodamine B assay relative to control; conditions: read-out: Activity
DU-145 [11] = assay: Growth inhibition of human DU-145 cells assessed as cell growth at 1 uM incubated for 48 hrs by sulforhodamine B assay relative to control; conditions: read-out: Activity; procedure, shortened: as §1
Hs-578T [12] = assay: Growth inhibition of human Hs-578T cells assessed as cell growth at 1 uM incubated for 48 hrs by sulforhodamine B assay relative to control; conditions: read-out: Activity
MOLT-4 = assay: Growth inhibition of human MOLT-4 cells assessed as cell growth at 0.1 uM incubated for 48 hrs by sulforhodamine B assay relative to control; conditions: read-out: Activity
HOP-62 [13] = assay: Growth inhibition of human HOP-62 cells assessed as cell growth at 100 uM incubated for 48 hrs by sulforhodamine B assay relative to control; conditions: read-out: Activity
SNB-19 = assay: Growth inhibition of human SNB-19 cells assessed as cell growth at 1 uM incubated for 48 hrs by sulforhodamine B assay relative to control; conditions: read-out: Activity
Malme-3M [14] = assay: Growth inhibition of human Malme-3M cells assessed as cell growth at 1 uM incubated for 48 hrs by sulforhodamine B assay relative to control; conditions: read-out: Activity
MDA-MB-231 = assay: Growth inhibition of human MDA-MB-231 cells assessed as cell growth at 100 uM incubated for 48 hrs by sulforhodamine B assay relative to control; conditions: read-out: Activity
NCI-H226 = assay: Growth inhibition of human NCI-H226 cells incubated for 48 hrs by sulforhodamine B assay; conditions: for CC50: read-out: LC50 (the source's name); procedure, shortened: as §2
SW-620 [15] = assay: Growth inhibition of human SW-620 cells assessed as cell growth at 100 uM incubated for 48 hrs by sulforhodamine B assay relative to control; conditions: read-out: Activity
HOP-92 [16] = assay: Growth inhibition of human HOP-92 cells assessed as cell growth at 0.1 uM incubated for 48 hrs by sulforhodamine B assay relative to control; conditions: read-out: Activity

## COc1cccc(NC(=O)c2sc3nc4c(cc3c2N)CN(Cc2ccccc2)CC4)c1
HOP-62 [1]
  growth at 0.1 µM: 86%
A549 [2]
  growth at 0.01 µM: 96%
SK-OV-3
  growth at 0.1 µM: 100%
TK-10 [3]
  growth at 1 µM: 98%
Hs-578T [4]
  GI50: 2.14 µM
  TGI: 23 µM
  CC50: > 100 µM
M14
  growth at 1 µM: 57%
KM12
  GI50: 11.8 µM
  LC50: > 100 µM
  TGI: 40.3 µM
CAKI-1
  growth at 100 µM: 11%
SK-MEL-5
  GI50: 2.15 µM
  LC50: > 100 µM
  TGI: 31.9 µM
TK-10 [5]
  growth at 0.01 µM: 104%
NCI-H460
  growth at 0.1 µM: 101%
OVCAR-4
  growth at 0.1 µM: 93%
OVCAR-3
  growth at 0.1 µM: 103%
IGROV-1
  GI50: 18.5 µM
  LC50: > 100 µM
  TGI: > 100 µM
DU-145 [6]
  GI50: 5.22 µM
  TGI: 22.2 µM
  CC50: 76.3 µM
T47D
  growth at 100 µM: -19%
NCI/ADR-RES
  growth at 100 µM: -26%
MDA-MB-435
  growth at 0.1 µM: 91%
HOP-92 [7]
  growth at 100 µM: -38%
ACHN
  growth at 0.1 µM: 101%
SW-620 [8]
  growth at 1 µM: 57%
OVCAR-5
  growth at 0.01 µM: 91%
A549 [9]
  growth at 100 µM: -8%
BT-549
  growth at 100 µM: -32%
Malme-3M [10]
  growth at 100 µM: -42%
DU-145 [11]
  growth at 1 µM: 95%
Hs-578T [12]
  growth at 1 µM: 72%
MOLT-4
  growth at 0.1 µM: 104%
HOP-62 [13]
  growth at 100 µM: -71%
SNB-19
  growth at 1 µM: 82%
Malme-3M [14]
  growth at 1 µM: 57%
MDA-MB-231
  growth at 100 µM: -8%
NCI-H226
  GI50: 6.03 µM
  TGI: 38.3 µM
  CC50: > 100 µM
SW-620 [15]
  growth at 100 µM: -5%
HOP-92 [16]
  growth at 0.1 µM: 80%

## Cc1ccc(NC(=O)c2sc3nc4c(cc3c2N)C(=O)CCC4)cc1C
HOP-62 [1]
  growth at 0.1 µM: 86%
A549 [2]
  growth at 0.01 µM: 100%
SK-OV-3
  growth at 0.1 µM: 107%
TK-10 [3]
  growth at 1 µM: 52%
Hs-578T [4]
  GI50: 0.356 µM
  TGI: > 100 µM
  CC50: > 100 µM
M14
  growth at 1 µM: 22%
KM12
  GI50: 0.479 µM
  LC50: > 100 µM
  TGI: > 100 µM
CAKI-1
  growth at 100 µM: 22%
SK-MEL-5
  GI50: 0.376 µM
  LC50: ≥ 100 µM
  TGI: 16.4 µM
TK-10 [5]
  growth at 0.01 µM: 96%
NCI-H460
  growth at 0.1 µM: 102%
OVCAR-4
  growth at 0.1 µM: 82%
OVCAR-3
  growth at 0.1 µM: 101%
IGROV-1
  GI50: 1.09 µM
  LC50: > 100 µM
  TGI: > 100 µM
DU-145 [6]
  GI50: 0.602 µM
  TGI: > 100 µM
  CC50: > 100 µM
T47D
  growth at 100 µM: -13%
NCI/ADR-RES
  growth at 100 µM: 4%
MDA-MB-435
  growth at 0.1 µM: 60%
HOP-92 [7]
  growth at 100 µM: 2%
ACHN
  growth at 0.1 µM: 95%
SW-620 [8]
  growth at 1 µM: 19%
OVCAR-5
  growth at 0.01 µM: 89%
A549 [9]
  growth at 100 µM: 13%
BT-549
  growth at 100 µM: 42%
Malme-3M [10]
  growth at 100 µM: 28%
DU-145 [11]
  growth at 1 µM: 35%
Hs-578T [12]
  growth at 1 µM: 16%
MOLT-4
  growth at 0.1 µM: 106%
HOP-62 [13]
  growth at 100 µM: 28%
SNB-19
  growth at 1 µM: 37%
Malme-3M [14]
  growth at 1 µM: 24%
MDA-MB-231
  growth at 100 µM: 24%
NCI-H226
  GI50: 22.4 µM
  TGI: > 100 µM
  CC50: > 100 µM
SW-620 [15]
  growth at 100 µM: 18%
HOP-92 [16]
  growth at 0.1 µM: 72%
